ChEMBL document CHEMBL4265975, “Synthesis, biological evaluation and molecular modeling of a novel series of fused 1,2,3-triazoles as potential anti-coronavirus agents” (Bioorg Med Chem Lett, 2018)

How the values were obtained:
[1] = Selectivity index, ratio of MCC for HEL cells to EC50 for Human adenovirus 2 infected in HEL cells; assay type: toxicity, cell-based; settings: read-out: Selectivity Index
How it was run: (§1)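 SI is MCC divided by EC50. […] MCC was measured in parallel on HEL cells seeded at 5 x 10^3 cells/well, as the lowest concentration causing microscopically visible alteration of cell morphology. The top concentration tested was 100 µM.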

[2] = Selectivity index, ratio of MCC for HEL cells to EC50 for acyclovir-resistant TK-defecient Herpes simplex virus 1 KOS infected in HEL cells; assay type: toxicity, cell-based; settings: human, read-out: Selectivity Index; how it was run: as §1
[3] = system: Human coronavirus 229E; assay: Antiviral activity against Human coronavirus 229E infected in HEL cells assessed as reduction in virus-induced pathogenicity after 3 days by microscopic method; assay type: functional, organism-based; settings: 72 h
[4] = system: Human alphaherpesvirus 2; assay: Antiviral activity against Human herpesvirus 2 strain G infected in human HEL cells assessed as inhibition of virus-induced cytopathic effect after 3 days by microscopic method; assay type: functional, organism-based; settings: Human alphaherpesvirus 2, strain G, 72 h
[5] = Selectivity index, ratio of MCC for HEL cells to EC50 for Herpes simplex virus 2 strain G infected in HEL cells; assay type: toxicity, cell-based; settings: human, read-out: Selectivity Index; how it was run: as §1
[6] = Selectivity index, ratio of MCC for HEL cells to EC50 for Vaccinia virus infected in HEL cells; assay type: toxicity, cell-based; settings: human, read-out: Selectivity Index; how it was run: as §1
[7] = system: Human alphaherpesvirus 1; assay: Antiviral activity against Herpes simplex virus 1 KOS infected in human HEL cells assessed as inhibition of virus-induced cytopathic effect after 3 days by microscopic method; assay type: functional, organism-based; settings: Human alphaherpesvirus 1, KOS, 72 h
[8] = system: Vaccinia virus; assay: Antiviral activity against Vaccinia virus infected in human HEL cells assessed as inhibition of virus-induced cytopathic effect after 3 days by microscopic method; assay type: functional, organism-based; settings: Orthopoxvirus vaccinia, 72 h
[9] = Selectivity index, ratio of MCC for HEL cells to EC50 for Human coronavirus 229E infected in HEL cells; assay type: toxicity, cell-based; settings: read-out: Selectivity Index; how it was run: as §1
[10] = Selectivity index, ratio of MCC for HEL cells to EC50 for Herpes simplex virus 1 KOS infected in HEL cells; assay type: toxicity, cell-based; settings: human, read-out: Selectivity Index; how it was run: as §1
[11] = system: Human adenovirus 2; assay: Antiviral activity against Human adenovirus 2 infected in human HEL cells assessed as inhibition of virus-induced cytopathic effect after 3 days by microscopic method; assay type: functional, organism-based; settings: Human mastadenovirus C, 72 h
How it was run: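 HEL cells were infected with adenovirus 2 for 2 h. Residual virus was then removed and the cells were incubated with medium containing graded compound concentrations for 3 days at 37°C. Virus-induced cytopathogenicity was scored microscopically.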

[12] = system: Human alphaherpesvirus 1; assay: Antiviral activity against acyclovir-resistant TK-defecient Herpes simplex virus 1 KOS infected in human HEL cells assessed as inhibition of virus-induced cytopathic effect after 3 days by microscopic method; assay type: functional, organism-based; settings: Human alphaherpesvirus 1, KOS, 72 h
[13] = Cytotoxicity against HEL cells assessed as alteration in cell morphology after 3 days by microscopic method; assay type: cell-based; settings: human
How it was run: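 HEL cells were seeded at 5 x 10^3 cells/well and exposed to graded compound concentrations, up to 100 μM, in parallel with the antiviral assay. Cell morphology was examined by light microscopy. MCC is the minimum concentration causing a microscopically detectable alteration of normal cell morphology.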

COc1ccc(CCn2nnc3c2CCN(c2ccc(C(F)(F)F)cc2)C3)cc1
8.9 µM: EC50 [3]
> 8: selectivity ratio [1] | selectivity ratio [2] | selectivity ratio [5] | selectivity ratio [6] | selectivity ratio [9] | selectivity ratio [10]
> 100 µM: EC50 [4] | EC50 [7] | EC50 [8] | EC50 [11] | EC50 [12] | MCC at 72 h [13]

CCCCCCn1nnc2c1CCN(c1ccc(C(F)(F)F)cc1)C2
> 8: selectivity ratio [1] | selectivity ratio [2] | selectivity ratio [5] | selectivity ratio [6] | selectivity ratio [9] | selectivity ratio [10]
> 100 µM: EC50 [3] | EC50 [4] | EC50 [7] | EC50 [8] | EC50 [11] | EC50 [12] | MCC at 72 h [13]

Fc1ccc(N2CCc3c(nnn3CC(c3ccccc3)c3ccccc3)C2)cc1
> 100 µM: EC50 [3] | EC50 [4] | EC50 [7] | EC50 [8] | EC50 [11] | EC50 [12]
≥ 100 µM: MCC at 72 h [13]
> 8: selectivity ratio [1] | selectivity ratio [2] | selectivity ratio [5] | selectivity ratio [6] | selectivity ratio [9] | selectivity ratio [10]

COc1cccc(CCn2nnc3c2CCN(c2ccc(C(F)(F)F)cc2)C3)c1
> 8: selectivity ratio [1] | selectivity ratio [2] | selectivity ratio [5] | selectivity ratio [6] | selectivity ratio [9] | selectivity ratio [10]
16 µM: EC50 [11]
> 100 µM: EC50 [3] | EC50 [4] | EC50 [7] | EC50 [8] | EC50 [12] | MCC at 72 h [13]

CCOC(=O)C1(Cc2ccccc2)CN(c2ccccc2)Cc2nnn(Cc3ccc(OC)cc3)c21 (stereo unspecified)
> 100 µM: EC50 [3] | EC50 [4] | EC50 [7] | EC50 [8] | EC50 [11] | EC50 [12] | MCC at 72 h [13]
> 8: selectivity ratio [1] | selectivity ratio [2] | selectivity ratio [5] | selectivity ratio [6] | selectivity ratio [9] | selectivity ratio [10]

COc1ccccc1CCn1nnc2c1CCN(c1ccc(C(F)(F)F)cc1)C2
> 100 µM: EC50 [3] | EC50 [4] | EC50 [7] | EC50 [8] | EC50 [11] | EC50 [12] | MCC at 72 h [13]
> 8: selectivity ratio [1] | selectivity ratio [2] | selectivity ratio [5] | selectivity ratio [6] | selectivity ratio [9] | selectivity ratio [10]

Fc1ccc(Cn2nnc3c2CCN(c2ccc(C(F)(F)F)cc2)C3)cc1
> 100 µM: EC50 [3] | EC50 [4] | EC50 [7] | EC50 [8] | EC50 [11] | EC50 [12]
> 8: selectivity ratio [1] | selectivity ratio [2] | selectivity ratio [5] | selectivity ratio [6] | selectivity ratio [9] | selectivity ratio [10]
100 µM: MCC at 72 h [13]

CCCCCCn1nnc2c1CCN(c1ccc(F)cc1)C2
> 100 µM: EC50 [3] | EC50 [4] | EC50 [7] | EC50 [8] | EC50 [11] | EC50 [12] | MCC at 72 h [13]
> 8: selectivity ratio [1] | selectivity ratio [2] | selectivity ratio [5] | selectivity ratio [6] | selectivity ratio [9] | selectivity ratio [10]

CCOC(=O)C1(Cc2ccccc2)CN(c2ccccc2)Cc2nnn(Cc3ccccc3)c21 (stereo unspecified)
> 8: selectivity ratio [1] | selectivity ratio [2] | selectivity ratio [5] | selectivity ratio [6] | selectivity ratio [9] | selectivity ratio [10]
> 100 µM: EC50 [3] | EC50 [4] | EC50 [7] | EC50 [8] | EC50 [11] | EC50 [12]
≥ 20 µM: MCC at 72 h [13]

CCCCCCn1nnc2c1CCN(c1ccccc1)C2
> 8: selectivity ratio [1] | selectivity ratio [2] | selectivity ratio [5] | selectivity ratio [6] | selectivity ratio [9] | selectivity ratio [10]
> 100 µM: EC50 [3] | EC50 [4] | EC50 [7] | EC50 [8] | EC50 [11] | EC50 [12] | MCC at 72 h [13]

Fc1cccc(Cn2nnc3c2CCN(c2ccc(C(F)(F)F)cc2)C3)c1
100 µM: MCC at 72 h [13]
12 µM: EC50 [3]
> 100 µM: EC50 [4] | EC50 [7] | EC50 [8] | EC50 [11] | EC50 [12]
> 8: selectivity ratio [1] | selectivity ratio [2] | selectivity ratio [5] | selectivity ratio [6] | selectivity ratio [9] | selectivity ratio [10]

CCOC(=O)C1(Cc2ccccc2)CN(c2ccccc2)Cc2nnn(Cc3cc(OC)c(OC)c(OC)c3)c21 (stereo unspecified)
> 8: selectivity ratio [1] | selectivity ratio [2] | selectivity ratio [5] | selectivity ratio [6] | selectivity ratio [9] | selectivity ratio [10]
≥ 100 µM: MCC at 72 h [13]
> 100 µM: EC50 [3] | EC50 [4] | EC50 [7] | EC50 [8] | EC50 [11] | EC50 [12]
